Measured values reported in ChEMBL document CHEMBL2346629, “Discovery and characterization of novel allosteric FAK inhibitors” (Eur J Med Chem, 2013).

How the values were obtained:
[1] = molecular target: Serine/threonine-protein kinase PAK 1 (Homo sapiens) (UniProt Q13153); test: Inhibition of PAK1 (unknown origin) using [gamma-33P]ATP assessed as residual activity at 3 uM
[2] = molecular target: Protein kinase C theta type (Homo sapiens) (UniProt Q04759); test: Inhibition of PKCtheta (unknown origin) using [gamma-33P]ATP assessed as residual activity at 3 uM
Protein kinase C theta type (Homo sapiens), sequence (Q04759 whole entry, looked up): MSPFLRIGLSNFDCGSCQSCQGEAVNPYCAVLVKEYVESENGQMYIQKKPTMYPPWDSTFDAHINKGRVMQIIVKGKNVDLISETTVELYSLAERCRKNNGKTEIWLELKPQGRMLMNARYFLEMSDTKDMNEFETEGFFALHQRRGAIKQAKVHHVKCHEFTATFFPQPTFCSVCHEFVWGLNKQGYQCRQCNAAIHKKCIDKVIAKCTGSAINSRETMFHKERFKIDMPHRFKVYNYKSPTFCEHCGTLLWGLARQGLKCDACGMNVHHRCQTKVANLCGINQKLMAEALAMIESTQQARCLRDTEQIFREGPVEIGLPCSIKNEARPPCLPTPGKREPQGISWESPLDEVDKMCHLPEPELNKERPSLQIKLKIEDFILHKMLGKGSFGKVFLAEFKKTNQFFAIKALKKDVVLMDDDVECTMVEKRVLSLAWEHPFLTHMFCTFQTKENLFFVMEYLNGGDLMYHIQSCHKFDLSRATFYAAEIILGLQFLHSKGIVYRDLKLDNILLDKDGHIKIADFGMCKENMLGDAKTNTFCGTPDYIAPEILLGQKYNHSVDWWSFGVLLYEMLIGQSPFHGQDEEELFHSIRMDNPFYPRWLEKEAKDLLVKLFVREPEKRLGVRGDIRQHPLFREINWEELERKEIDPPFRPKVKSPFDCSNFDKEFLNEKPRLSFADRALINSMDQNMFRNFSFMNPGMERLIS

[3] = molecular target: Tyrosine-protein kinase Lyn (Homo sapiens) (UniProt P07948); test: Inhibition of LYN (unknown origin) using [gamma-33P]ATP assessed as residual activity at 3 uM
Tyrosine-protein kinase Lyn (Homo sapiens), sequence (P07948 2-512 limits assumed): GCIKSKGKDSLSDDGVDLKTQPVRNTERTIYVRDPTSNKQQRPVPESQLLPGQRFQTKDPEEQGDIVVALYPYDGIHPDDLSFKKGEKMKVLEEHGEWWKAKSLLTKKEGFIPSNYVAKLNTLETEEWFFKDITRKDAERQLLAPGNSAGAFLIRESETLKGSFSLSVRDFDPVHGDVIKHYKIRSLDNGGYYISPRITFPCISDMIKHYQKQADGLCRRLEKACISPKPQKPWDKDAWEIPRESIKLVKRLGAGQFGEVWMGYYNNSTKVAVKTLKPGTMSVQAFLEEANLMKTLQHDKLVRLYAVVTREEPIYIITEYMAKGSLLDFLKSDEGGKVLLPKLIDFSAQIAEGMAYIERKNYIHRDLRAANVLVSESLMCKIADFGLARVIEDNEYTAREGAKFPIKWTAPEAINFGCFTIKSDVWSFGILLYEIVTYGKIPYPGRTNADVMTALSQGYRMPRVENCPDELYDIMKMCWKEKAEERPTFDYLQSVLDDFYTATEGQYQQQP
Procedure, shortened: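 Radiometric kinase profiling service covering 288 kinases (261 wild-type, 27 mutant). Inhibition was read as incorporation from [γ-³³P]ATP.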

Serine/threonine-protein kinase PAK 1 (Homo sapiens), sequence (Q13153 whole entry): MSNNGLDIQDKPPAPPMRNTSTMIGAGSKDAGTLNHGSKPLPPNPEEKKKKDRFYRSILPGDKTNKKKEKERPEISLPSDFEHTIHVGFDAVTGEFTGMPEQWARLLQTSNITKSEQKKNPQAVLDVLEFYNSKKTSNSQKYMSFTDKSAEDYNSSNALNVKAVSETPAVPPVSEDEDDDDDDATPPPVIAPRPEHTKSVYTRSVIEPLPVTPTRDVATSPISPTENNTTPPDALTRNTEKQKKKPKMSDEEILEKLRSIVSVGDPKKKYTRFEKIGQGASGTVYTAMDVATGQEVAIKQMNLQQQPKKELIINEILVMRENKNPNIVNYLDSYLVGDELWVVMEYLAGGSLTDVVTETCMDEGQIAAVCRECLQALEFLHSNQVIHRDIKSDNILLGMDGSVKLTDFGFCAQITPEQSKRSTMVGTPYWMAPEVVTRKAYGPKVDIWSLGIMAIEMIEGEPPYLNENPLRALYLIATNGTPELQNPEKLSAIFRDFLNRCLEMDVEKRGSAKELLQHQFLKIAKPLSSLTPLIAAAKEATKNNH

CCc1ccc(-c2ccc3c(c2)-c2[nH]ncc2S(=O)(=O)N3C)cc1
Activity [1]: 80%
Activity [2]: 98%
Activity [3]: 78%
